Consider 1 molecule from ChEMBL document CHEMBL1833861 (J Med Chem, 2011).

Calls of active or inactive are those of the source. The calls are words filed in the database; no cut-off is given here.

The test system of assay [1] is Mus musculus. Put plainly: Antidepressant activity in BALB/cJ mouse assessed as decrease in immobility time at 1 mg/kg, ip after 30 mins by forced swim test. The format is functional, organism-based. Details: dose 1 mg/kg. The procedure, abridged:
(§1)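 Male BALB/cJ mice, 8–10 weeks old; compound in injectable water given ip at 10 mL/kg. Sertraline (10 or 20 mg/kg) served as positive control. 30 min post-dose, each mouse placed in a glass cylinder with 12 cm of 23 ± 1 °C water; immobility (floating) timed over a 6 min trial. n = 10/group; ANOVA with post hoc test.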

Assay [2] deals with Mus musculus. Put plainly: Antidepressant activity in BALB/cJ mouse assessed as decrease in immobility time at 3 mg/kg, ip after 30 mins by forced swim test. Details: dose 3 mg/kg. The format is functional, organism-based. Put shortly: as §1
In assay [3] the test system is Mus musculus. Put plainly: Ex vivo receptor occupancy at beta2 nAChR in BALB/cJ mouse brain at 3 mg/kg, ip after 30 mins. The note with it: route intraperitoneal. The format is functional. The procedure, abridged: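 Male BALB/cJ mice, 8–10 weeks old, dosed IP at 3 mg/kg (water vehicle, 10 mL/kg); vehicle controls received water. Brains collected 30 min after dosing, matching the forced-swim timing. β2* nAChR occupancy measured ex vivo in thalamus.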

The test system of assay [4] is Mus musculus. Briefly: Antidepressant activity in BALB/cJ mouse assessed as decrease in immobility time at 10 mg/kg, po after 30 mins by forced swim test. The format is functional, organism-based. Set-up: dose 10 mg/kg. Put shortly:
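Male BALB/cJ mice, 8–10 weeks old, dosed by oral gavage with compound in injectable water (10 mL/kg). Sertraline served as positive control. Forced swim begins 30 min after dosing, in a cylinder with 12 cm of 23 ± 1 °C water; total immobility recorded over 6 min. ANOVA followed by Newman-Keuls post hoc test.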

Regarding `Cl.OCCc1cc(-c2cncc(OC[C@@H]3CCN3)c2)on1`, the outcome in assay [1], in assay [2] and in assay [4] was Active. This molecule also had an Activity in assay [3] of 60%.
